Columns and labels:
Assay in all cases: NCI-60 single-dose antiproliferative screen
Format in all cases: cell-based
NCI-H460 = conditions: Homo sapiens, NCI-H460, 48 h, read-out: growth percent
In short: (§1)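 NCI-60 protocol. Lines were grown in RPMI 1640 with 5% FBS and 2 mM L-glutamine, plated and incubated 24 h at 37 °C; time-zero plates were TCA-fixed. The test compound was dissolved in DMSO, diluted in medium with 50 μg/mL gentamicin and given once at a final 10^-5 M (DMSO control) for 48 h. Cells were fixed with cold TCA (1 h, 4 °C) and stained with 0.4% SRB in 1% acetic acid for 10 min. Dye was dissolved in 10 mM Trizma base and read at 515 nm. Growth percent was calculated from time-zero, test and control ODs.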

NCI-H226 = conditions: Homo sapiens, NCI-H226, 48 h, read-out: growth percent
In short: as §1

K-562 = conditions: Homo sapiens, K562, 48 h, read-out: growth percent
In short: as §1

MDA-MB-468 = conditions: Homo sapiens, MDA-MB-468, 48 h, read-out: growth percent
In short: as §1

NCI/ADR-RES = conditions: Homo sapiens, 48 h, read-out: growth percent
In short: as §1

EKVX = conditions: Homo sapiens, 48 h, read-out: growth percent
In short: as §1

HT29 = conditions: Homo sapiens, HT-29, 48 h, read-out: growth percent
In short: as §1

T-47D = conditions: Homo sapiens, T47D, 48 h, read-out: growth percent
In short: (§2)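 Cells grown in RPMI 1640 with 5% FBS and 2 mM L-glutamine, plated and held 24 h at 37 °C; time-zero plates TCA-fixed. DMSO stocks were diluted in gentamicin-containing medium to a final 10^-5 M, with a DMSO-only control. Exposure 48 h, 5% CO2. Adherent cells TCA-fixed 1 h at 4 °C, stained with 0.4% SRB, solubilised in 10 mM Trizma base, read at 515 nm. Growth percent derived from ODtzero, ODtest and ODctrl.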

SK-MEL-5 = conditions: Homo sapiens, SK-MEL-5, 48 h, read-out: growth percent
In short: as §2

UACC-62 = conditions: Homo sapiens, UACC-62, 48 h, read-out: growth percent
In short: as §2

HOP-92 = conditions: Homo sapiens, HOP-92, 48 h, read-out: growth percent
In short: as §1

NCI-H522 = conditions: Homo sapiens, NCI-H522, 48 h, read-out: growth percent
In short: as §1

UO-31 = conditions: Homo sapiens, UO-31, 48 h, read-out: growth percent
In short: as §2

SK-OV-3 = conditions: Homo sapiens, SK-OV-3, 48 h, read-out: growth percent
In short: as §2

LOX IMVI = conditions: Homo sapiens, 48 h, read-out: growth percent
In short: as §1

SF-295 = conditions: Homo sapiens, SF-295, 48 h, read-out: growth percent
In short: as §1

786-0 = conditions: Homo sapiens, 786-0, 48 h, read-out: growth percent
In short: as §1

TK-10 = conditions: Homo sapiens, TK-10, 48 h, read-out: growth percent
In short: as §2

OVCAR-5 = conditions: Homo sapiens, OVCAR-5, 48 h, read-out: growth percent
In short: as §1

SR = conditions: Homo sapiens, 48 h, read-out: growth percent
In short: as §2

MCF-7 = conditions: Homo sapiens, MCF7, 48 h, read-out: growth percent
In short: as §1

MALME-3M = conditions: Homo sapiens, 48 h, read-out: growth percent
In short: as §1

NCI-H23 = conditions: Homo sapiens, NCI-H23, 48 h, read-out: growth percent
In short: as §1

SK-MEL-2 = conditions: Homo sapiens, SK-MEL-2, 48 h, read-out: growth percent
In short: as §2

COLO205 = conditions: Homo sapiens, COLO 205, 48 h, read-out: growth percent
In short: as §1

SNB-19 = conditions: Homo sapiens, SNB-19, 48 h, read-out: growth percent
In short: as §2

HCC-2998 = conditions: Homo sapiens, HCC 2998, 48 h, read-out: growth percent
In short: as §1

U251 = conditions: Homo sapiens, U-251, 48 h, read-out: growth percent
In short: as §2

BT-549 = conditions: Homo sapiens, BT-549, 48 h, read-out: growth percent
In short: as §1

CAKI-1 = conditions: Homo sapiens, CAKI-1, 48 h, read-out: growth percent
In short: as §1

RPMI-8226 = conditions: Homo sapiens, RPMI-8226, 48 h, read-out: growth percent
In short: as §1

HS 578T = conditions: Homo sapiens, 48 h, read-out: growth percent
In short: as §1

RXF 393 = conditions: Homo sapiens, RXF 393, 48 h, read-out: growth percent
In short: as §1

HCT-15 = conditions: Homo sapiens, HCT-15, 48 h, read-out: growth percent
In short: as §1

MDA-MB-435 = conditions: Homo sapiens, MDA-MB-435, 48 h, read-out: growth percent
In short: as §1

KM12 = conditions: Homo sapiens, KM12, 48 h, read-out: growth percent
In short: as §1

Structure (SMILES) | activity at 10 µM (NCI-H460) | activity at 10 µM (NCI-H226) | activity at 10 µM (K-562) | activity at 10 µM (MDA-MB-468) | activity at 10 µM (NCI/ADR-RES) | activity at 10 µM (EKVX) | activity at 10 µM (HT29) | activity at 10 µM (T-47D) | activity at 10 µM (SK-MEL-5) | activity at 10 µM (UACC-62) | activity at 10 µM (HOP-92) | activity at 10 µM (NCI-H522) | activity at 10 µM (UO-31) | activity at 10 µM (SK-OV-3) | activity at 10 µM (LOX IMVI) | activity at 10 µM (SF-295) | activity at 10 µM (786-0) | activity at 10 µM (TK-10) | activity at 10 µM (OVCAR-5) | activity at 10 µM (SR) | also measured
COc1cc(CNC(=O)CCCC/C=C/C(C)C)ccc1OCc1cn(-c2ccccc2OC)nn1 [14l, (E)-N-(3-Methoxy-4-((1-(2-methoxyphenyl)-1H-1,2,3-triazol-4-yl)methoxy)benzyl)-8-methylnon-6-enamide] | 104% | 80.5% | 76.1% | 75.5% | 94.6% | 89.4% | 98.7% | 92.2% | 83.9% | 75.1% | 72.1% | 63.9% | 105% | 99.8% | 86.1% | 108% | 102% | 90.2% | 113% | 77.4% | activity at 10 µM (MCF-7): 98.2%; activity at 10 µM (MALME-3M): 106%; activity at 10 µM (NCI-H23): 96%; activity at 10 µM (SK-MEL-2): 89.8%; activity at 10 µM (COLO205): 117%; activity at 10 µM (SNB-19): 91.6%; activity at 10 µM (HCC-2998): 117%; activity at 10 µM (U251): 90.2%; activity at 10 µM (BT-549): 93.1%; activity at 10 µM (CAKI-1): 79.9%; activity at 10 µM (RPMI-8226): 71.2%; activity at 10 µM (HS 578T): 83%; activity at 10 µM (RXF 393): 101%; activity at 10 µM (HCT-15): 106%; activity at 10 µM (MDA-MB-435): 110%; activity at 10 µM (KM12): 98.2%
COc1cc(CNC(=O)CCCC/C=C/C(C)C)ccc1OCc1cn(-c2ccc(C)cc2)nn1 [14n, (E)-N-(3-Methoxy-4-((1-(p-tolyl)-1H-1,2,3-triazol-4-yl)methoxy)benzyl)-8-methylnon-6-enamide] | 93.2% | 75.8% | 80% | 92.4% | 87.4% | 84.8% | 100% | 77.4% | 86.8% | 70.2% | 83.5% | 62.1% | 75.8% | 94.4% | 85.1% | 98.9% | 99.6% | 101% | 108% | 75.5% | activity at 10 µM (MCF-7): 96.3%; activity at 10 µM (MALME-3M): 110%; activity at 10 µM (NCI-H23): 87.9%; activity at 10 µM (SK-MEL-2): 91.9%; activity at 10 µM (COLO205): 115%; activity at 10 µM (SNB-19): 77.9%; activity at 10 µM (HCC-2998): 108%; activity at 10 µM (U251): 81.7%; activity at 10 µM (BT-549): 105%; activity at 10 µM (CAKI-1): 88.5%; activity at 10 µM (RPMI-8226): 74.1%; activity at 10 µM (HS 578T): 89.7%; activity at 10 µM (RXF 393): 102%; activity at 10 µM (HCT-15): 104%; activity at 10 µM (MDA-MB-435): 109%; activity at 10 µM (KM12): 96%
COc1cc(CNC(=O)CCCC/C=C/C(C)C)ccc1OCc1cn(-c2ccccc2Cl)nn1 [14c, (E)-N-(4-((1-(2-Chlorophenyl)-1H-1,2,3-triazol-4-yl)methoxy)-3-methoxybenzyl)-8-methylnon-6-enamide] | 101% | 81.8% | 76.8% | 88.2% | 92% | 82.1% | 98.2% | 74.3% | 89.8% | 73.3% | 80.1% | 64.5% | 75.2% | 91.3% | 89.9% | 99.4% | 93.8% | 94.6% | 104% | 68.5% | activity at 10 µM (MCF-7): 97.2%; activity at 10 µM (MALME-3M): 107%; activity at 10 µM (NCI-H23): 93.6%; activity at 10 µM (SK-MEL-2): 91%; activity at 10 µM (COLO205): 106%; activity at 10 µM (SNB-19): 89.7%; activity at 10 µM (HCC-2998): 110%; activity at 10 µM (U251): 85.7%; activity at 10 µM (BT-549): 90.8%; activity at 10 µM (CAKI-1): 93.4%; activity at 10 µM (RPMI-8226): 75.5%; activity at 10 µM (HS 578T): 97.2%; activity at 10 µM (RXF 393): 105%; activity at 10 µM (HCT-15): 94.1%; activity at 10 µM (MDA-MB-435): 103%; activity at 10 µM (KM12): 97.7%

Reference: article PMC9476207 (ACS Omega, 2022)
